NSD2 inh – NSD2 (human) methyltransferase inhibition; hit rate 0.54% among 310,000; AID 743445; NSD2 peptide methylation, AlphaScreen, 120 min; inhibition, % at 12.5 µM; O96028; in the data active = inhibition above about 50%
UCH37 DUB inh – blocks the human deubiquitinase UCH37; Q9Y5K5; purified proteasome/UCH37, Ub-AMC cleavage fluorescence; inhibition, % (no concentration beside the values); hit rate 0.33% among 330,000; AID 588478;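 active = mean inhibition over replicate wells above about 20%, limit read from the data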;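 note: 0% = compound-free wells with enzyme and 100% = wells lacking proteasome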
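Material: Human UCH37 enzyme supplied as purified proteasome complex | Schedule: 30 min compound-proteasome preincubation then 25 min substrate reaction, room temperature | Detection: AMC fluorescence from Ub-AMC cleavage, excitation 355 nm, emission 460 nm | Benchmarks: Wells without proteasome as full block, compound-free enzyme plus substrate as uninhibited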
FGF22 binding – binders of recombinant human FGF22 by thermal shift; activity (Tm shift, normalised), % at 9.99 µM; SYPRO orange fluorescence; percent of sucrose octasulfate shift, DMSO zero; hit rate 1.5% among 340,000; Q9HCT0;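 active = mean Tm shift, scaled 0 neutral to 100 positive control, at about 1.3% or above, every replicate too, limit read from the data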
Target sequence (Q9HCT0 whole entry, looked up): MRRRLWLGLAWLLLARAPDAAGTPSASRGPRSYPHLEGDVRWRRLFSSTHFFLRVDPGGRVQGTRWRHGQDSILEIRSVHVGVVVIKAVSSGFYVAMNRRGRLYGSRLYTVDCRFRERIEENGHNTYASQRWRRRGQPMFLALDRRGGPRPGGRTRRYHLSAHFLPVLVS
CASP6 VEID inh – blocks human caspase-6 cleavage activity; P55212; purified caspase-6, Z-VEID-R110 cleavage fluorescence; inhibition, % at 12.5 µM; hit rate 0.53% among 350,000;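 active = mean inhibition across replicates at least about 35%, with every replicate also reaching that limit, limit read from the data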;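 note: 0% = median of neutral control wells and 100% = no fluorescence left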
SIRT5 block – sirtuin-5 (human) deacylase inhibition | hit rate 1.1% among 330,000 | inhibition, % at 15 µM | AID 652115 | Purified SirT5, succinyl-peptide AMC, trypsin-coupled fluorescence; in the data active = inhibition above about 15%
Target sequence (Q9NXA8 whole entry, looked up): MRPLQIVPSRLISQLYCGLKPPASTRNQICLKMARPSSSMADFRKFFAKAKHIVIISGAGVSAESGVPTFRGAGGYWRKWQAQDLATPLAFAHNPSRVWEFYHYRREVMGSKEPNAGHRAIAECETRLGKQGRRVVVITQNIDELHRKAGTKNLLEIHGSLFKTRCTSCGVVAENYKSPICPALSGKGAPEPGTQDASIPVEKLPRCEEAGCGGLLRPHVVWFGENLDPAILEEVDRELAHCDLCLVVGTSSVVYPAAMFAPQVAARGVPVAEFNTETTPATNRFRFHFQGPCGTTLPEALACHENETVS
AlphaScreen art – interferes with AlphaScreen signal, flagging NSD2 false positives | AlphaScreen artifact counterscreen, preloaded methylated H4 peptide | shares compounds with NSD2 inh | AC35, µM (top dose mostly 10 µM), for the others: top-dose activity change, negative = signal loss | AID 1053174 | hit rate 9.4% among 1,500; call rule not given here
The depositor's hits bear a star; x = no result shown. A selection: hits, their analogues and other compounds. The true share with any hit is near 2.6%.

SMILES | NSD2 inh | UCH37 DUB inh | FGF22 binding | CASP6 VEID inh | SIRT5 block | AlphaScreen art
COc1ccc(S(=O)(=O)N[C@H]2C=C[C@@H](CC(=O)O)O[C@H]2CO)cc1 | x | x | 0.0 | 1.7 | -2.6 | x
CCNC(=O)C[C@H]1C=C[C@@H](NC(=O)C2CCC2)[C@H](CO)O1 | x | x | 0.2 | 0.5 | 0.3 | x
CCNC(=O)C1CCCN(C(=O)c2ccccc2OC(F)(F)F)CC1 (stereo not given) | 60.3* | x | 0.3 | -0.7 | -0.5 | -3.3%
COC(=O)C(CC#Cc1ccc2c(c1)[C@]1(C(=O)N2)[C@H](c2ccc(OCCO)cc2)N2[C@H](c3ccccc3)[C@H](c3ccccc3)OC(=O)[C@H]2[C@@H]1C(=O)Nc1nc2ccccc2s1)C(=O)OC | x | x | 0.7 | 1.2 | -0.6 | x
CCOC(=O)C1CCCN(C(=O)c2ccc(OC(C)=O)cc2)C1 (stereo not given) | 93.4* | 1.4 | x | x | x | -5.7%
C[C@H]1CN([C@@H](C)CO)C(=O)c2cccc(NS(=O)(=O)c3cn(C)cn3)c2O[C@@H]1CN(C)S(=O)(=O)c1cccs1 | x | x | -0.1 | -2.8 | -3.6 | x
C[C@@H]1CN([C@@H](C)CO)C(=O)c2cc(N(C)C)ccc2O[C@@H](C)CCCCO[C@@H]1CN(C)C(=O)c1ccccc1 | x | x | -1.7 | 5.2 | -1.9 | x
COc1cc(/C=N/N=C2/C(=O)Nc3ccccc32)cc(OC)c1O | 66.7* | x | x | x | x | -14.5%
COc1ccccc1NC(=O)c1ccccc1NS(=O)(=O)N1CCCC1 | 83.0* | 3.8 | x | x | x | -3.5%
Cc1ccc(NC(=O)c2cc([N+](=O)[O-])ccc2NCc2cccnc2)cc1Cl | 127.3* | 4.9 | x | x | x | -6.6%
CC(/C=C1\SC(=S)N(CCCC(=O)Nc2ccc(C(=O)O)cc2)C1=O)=C\c1ccccc1 | 9.6 | 1.9 | x | x | x | x
COc1cccc(CN2[C@H](CO)[C@H](c3ccccc3)C23CN(C(=O)C2CCCC2)C3)c1 | x | x | x | 0.1 | 1.8 | x
CNC(=S)N/N=C/c1ccc(-c2ccc(C(=O)O)cc2)o1 | x | x | 0.0 | 18.4 | x | x
O=C(NC1CCCCCCC1)c1c(O)c2ccccc2[nH]c1=O | -2.0 | 1.6 | x | x | x | x
CO[C@@H]1CN(C)C(=O)c2ccc(NC(=O)Cc3ccccc3)cc2OC[C@H](C)N(C(=O)c2ccccc2F)C[C@H]1C | x | x | 0.2 | x | 0.7 | x
COCCNC(=S)NN=Cc1ccc(OCc2ccc(C(=O)OC)cc2)cc1 | x | 5.5 | x | x | x | x
CCC(=O)N1CC(=O)N2[C@H](CO)[C@@H](c3ccc(C#CCC(C)C)cc3)[C@H]2C1 | x | x | -0.1 | -1.7 | -4.5 | x
Cn1c(NNC(=O)c2c(F)cccc2F)cc(=O)n(C)c1=O | 61.6* | 12.8 | 0.1 | 24.5 | -4.0 | -3.6%
CCc1ccc(C=NNC(=O)c2nnn(-c3nonc3N)c2C(C)C)cc1 | x | 3.9 | x | x | x | x
Cc1cc(N2C(=O)Cc3ccccc3C2=O)ccc1C(C)C | 0.2 | 8.2 | 0.1 | 21.3 | -2.3 | x
COc1ccc2c(c1)CCCC21NC(=O)NC1=O (stereo not given) | -2.3 | 3.1 | x | x | x | x
C[C@H]1CN([C@@H](C)CO)C(=O)Cc2cc(NC(=O)C3CCCCC3)ccc2O[C@@H]1CN(C)S(=O)(=O)c1ccc(F)cc1 | x | x | 0.0 | -1.4 | 3.1 | x
CNC[C@@H]1OCCCC[C@@H](C)Oc2ccc(NC(=O)NC(C)C)cc2C(=O)N([C@H](C)CO)C[C@@H]1C | x | x | 0.5 | -4.7 | 0.9 | x
CN(C)C=Nc1ncc(C(=O)c2ccc3ccccc3c2)s1 | x | -7.4 | x | x | x | x
CC(C)NC(=O)N1CCCCN2[C@H](CO)[C@H](c3ccc(C#CC4CC4)cc3)[C@H]2C1 | x | x | -0.2 | -3.9 | -0.8 | x
SMILES | NSD2 inh | UCH37 DUB inh | FGF22 binding | CASP6 VEID inh | SIRT5 block | AlphaScreen art
CCOCCCNC1=C(Cl)C(=O)c2ccccc2C1=O | 81.0* | 24.0* | -0.2 | 7.6 | 5.7 | -14.2%
CN1C(=O)c2cc(NC(=O)c3cccc(F)c3)ccc2OC[C@H]2O[C@@H](CC(=O)N3CCc4ccccc4C3)CC[C@@H]21 | x | x | -0.1 | -1.9 | 3.7 | x
C[C@@H]1CCCCO[C@H](CN(C)C(=O)Nc2ccccc2)[C@H](C)CN([C@H](C)CO)C(=O)c2cc(NS(C)(=O)=O)ccc2O1 | x | x | 0.1 | 2.2 | -1.7 | x
O=c1c2cnn(-c3ccccc3)c2nc(-c2ccco2)n1-c1ccccc1 | 115.4* | 4.9 | x | x | x | -4.3%
Fc1ccc(CNc2nc(-c3cccnc3)nc3ccccc23)cc1 | 118.4* | 0.9 | -0.4 | -5.5 | 14.8 | 1.1%
Cc1c(C(=O)N2CCN(c3ccc(F)cc3)CC2)sc2ncnc(N3CCN(c4ccccn4)CC3)c12 | 58.9* | 0.8 | 0.0 | 0.6 | -4.4 | -6.1%
C[C@@H]1CN([C@@H](C)CO)C(=O)c2cc(NS(=O)(=O)c3ccccc3)ccc2O[C@@H](C)CCCCO[C@@H]1CN(C)Cc1ccccc1 | x | x | 0.1 | -0.8 | 6.6 | x
CN1/C(=N\O)c2cccc3cccc1c23 | 55.3* | x | x | x | x | 8.0%
COc1ccc(C)cc1NCc1ccc(OC)c(C)c1OC | 79.5* | 2.4 | -0.1 | 2.1 | -4.0 | -18.7%
Cc1cc(/C=N/NC(=O)c2cccc(N(C)C)c2)c(C)n1-c1cc(C(=O)O)cc(C(=O)O)c1 | 55.2* | x | 0.1 | 34.8 | 20.4* | -3.7%
CC(C)(C)C1CCC2(CC1)C(Nc1cccc(C(F)(F)F)c1)=NC(=S)N2CC#N (stereo not given) | 63.7* | 2.4 | x | x | x | 2.3%
COc1ccc(/C=N/NC(=O)c2cc(O)c(O)c(O)c2)cc1Cn1cc([N+](=O)[O-])cn1 | 72.6* | x | -0.6 | 62.0* | 3.0 | 8.63µM*
Cc1ccnc(NS(=O)(=O)c2ccc(NC(=O)/C=C/c3ccccc3)cc2)n1 | -0.8 | 3.8 | -0.3 | 2.3 | 3.7 | x
CNC(=O)C[C@H]1CC[C@@H]2[C@H](COC[C@@H](O)CN2Cc2ccc(Cl)c(Cl)c2)O1 | x | x | 0.1 | 1.1 | 1.8 | x
CO[C@H]1CN(C)C(=O)c2ccc(NS(=O)(=O)c3ccc(Cl)cc3)cc2OC[C@@H](C)NC[C@@H]1C | x | x | 0.1 | 0.9 | 1.7 | x
O=C1CCN2C=Nc3cccc4ccc1c2c34 | 114.7* | -66.2 | x | x | x | 2.7%
COCC(=O)Nc1ccc2c(c1)OC[C@@H](C)N(Cc1ccccc1F)C[C@@H](C)[C@@H](OC)CN(C)C2=O | x | x | -0.2 | -1.2 | 0.4 | x
CC1=NN(c2ccc(S(=O)(=O)O)cc2Cl)C(=O)C1 | 70.8* | 5.6 | 1.2 | 47.0* | 1.3 | 0.2%
Cc1ccc(C(=O)Nc2ccc(Cl)cc2C(F)(F)F)c(Cl)c1 | 187.9* | 3.7 | 0.0 | 3.1 | 0.8 | 0.7%
C/[N+]([O-])=C1\Cc2ccccc2C1=O | 61.0* | 1.7 | x | x | x | 0.1%
CCOc1cc(N2CCOCC2)c(OCC)cc1NC(C)C(=O)N1CCN(CC)CC1 (stereo not given) | 89.9* | 1.8 | -0.3 | 70.2* | 15.5* | 2.3%
CCOC(=O)C(C(=O)OCC)c1cc(Br)c2noc3c2c1C(=O)c1ccccc1-3 | 96.7* | 1.0 | x | x | x | -13.5%
COCC(=O)Nc1ccc2c(c1)C(=O)N(C)C[C@@H](OC)[C@@H](C)CN(CC1CC1)[C@@H](C)CO2 | x | x | 0.0 | -10.8 | -3.3 | x
O=C1C(Cl)=C(NCCN2CCOCC2)C(=O)c2ccccc21 | 101.3* | 17.2 | 0.0 | 69.6* | -2.8 | 1.3%
CCCC(=O)Nc1ccc2c(c1)C(=O)N(C)C[C@H](OC)[C@@H](C)CN(Cc1ccccc1F)[C@@H](C)CO2 | x | x | 0.2 | -0.6 | -12.5 | x
Cc1cc(C)n(-c2nc(NCC(C)O)c3c4c(sc3n2)COC(C)(C)C4)n1 (stereo not given) | 80.6* | -199.3 | x | x | x | -6.7%
N#Cc1c(N)n(-c2ccc(C(=O)O)cc2)c2nc3ccccc3nc12 | 74.0* | x | 0.5 | 7.0 | -63.5 | -5.8%
COc1cc(/C=C/c2cccc[n+]2C)ccc1OCC(=O)Nc1ccccc1C | 130.8* | -1.8 | -0.2 | -15.9 | 0.9 | -2.9%
Cc1nnc(N/N=C\c2ccc(-c3ccccc3[N+](=O)[O-])o2)n1N | 93.1* | x | -0.6 | 15.0 | 3.8 | -8.1%
